Assay outcomes as filed in PubChem.
ERb SRC1 inh = inhibitors of ERβ-SRC1 coactivator interaction, primary screen, biochemical, TR-FRET, ERβ LBD, SRC-1 peptide; 86,000 tested, 1.3% active; TR-FRET ER-beta LBD / SRC1-Cy5 peptide binding; receptor agonist-loaded with 1 µM estradiol; Estrogen receptor beta (Homo sapiens), Q92731; inhibition, % at 25.6 µM;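 active means compounds whose percent inhibition of the receptor-coactivator binding signal exceeds about 50% in the single-dose screen, limit read from the data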;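 further: 0% = receptor plus peptide wells without compound and 100% = peptide-only wells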
Target sequence (Q92731 whole entry, looked up, the tested form may be a part): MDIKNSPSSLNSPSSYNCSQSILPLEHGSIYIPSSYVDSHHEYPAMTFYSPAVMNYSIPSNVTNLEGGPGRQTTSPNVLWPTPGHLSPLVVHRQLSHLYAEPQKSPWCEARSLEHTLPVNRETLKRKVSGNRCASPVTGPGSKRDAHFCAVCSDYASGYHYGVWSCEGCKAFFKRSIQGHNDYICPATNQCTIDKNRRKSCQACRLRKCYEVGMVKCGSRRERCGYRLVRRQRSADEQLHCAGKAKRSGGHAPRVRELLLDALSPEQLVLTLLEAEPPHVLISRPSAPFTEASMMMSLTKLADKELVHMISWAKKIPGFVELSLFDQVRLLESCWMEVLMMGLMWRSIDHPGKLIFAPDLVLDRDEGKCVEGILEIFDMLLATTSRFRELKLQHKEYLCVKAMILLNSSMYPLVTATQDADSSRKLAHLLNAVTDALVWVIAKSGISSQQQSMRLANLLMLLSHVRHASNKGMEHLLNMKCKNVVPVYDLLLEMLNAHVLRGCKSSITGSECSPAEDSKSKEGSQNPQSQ
sEH inh = soluble epoxide hydrolase inhibitors, primary screen, biochemical, human sEH; Bifunctional epoxide hydrolase 2 (Homo sapiens), P34913; recombinant human sEH enzymatic activity assay; inhibition, % at 2 µM; 91,000 tested, 0.34% active; in the data active means inhibition above about 80%
ERa coact pot = enhancers of ERα–SRC-1 coactivator binding, primary screen, biochemical, TR-FRET, ERα LBD, low estradiol | TR-FRET ERalpha-LBD/SRC-Cy5 coactivator binding, 2 h; 100 = basal binding, no effect | AID 639, 2007 | coactivator binding (% of control), % at 25.6 µM | Estrogen receptor (Homo sapiens), P03372 | 86,000 tested, 1.3% active; in the data active means activity above about 200%;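 further: binding measured in presence of low estradiol as agonist stimulus; 0% = peptide alone without receptor and 100% = receptor with peptide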
sEH activator = soluble epoxide hydrolase activators, primary screen, biochemical, human sEH; 91,000 tested, 0.04% active; purified human sEH enzymatic activity, activator screen; AID 717, 2007; activation, % at 2 µM; Bifunctional epoxide hydrolase 2 (Homo sapiens), P34913; in the data active means activation above about 37%
HIV Rev-RRE inh = HIV-1 Rev-RRE binding inhibitors, primary screen, biochemical, FRET, protein-RNA interaction; Rev peptide-RRE RNA binding; inhibition, % at 8 µM; 97,000 tested, 0.79% active; AID 704, 2007;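 active means inhibition above the screen-wide mean plus 3 SD, cut at about 35% in these data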;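 further: 0% = median DMSO wells and 100% = median Neomycin B control wells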
Target sequence (P05866 whole entry, looked up): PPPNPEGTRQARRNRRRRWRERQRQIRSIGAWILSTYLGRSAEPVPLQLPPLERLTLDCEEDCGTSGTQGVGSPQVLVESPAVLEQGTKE
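Test system – labelled RRE RNA duplex and labelled Rev peptide · Signal – fluorescein-to-Cy5 FRET, 480 nm excitation · Evaluation – % inhibition of FRET ratio versus controls · Benchmarks – DMSO low control, neomycin B high control · Incubation – 5 min RNA-compound premix plus 15 min binding step, 25 °C · Medium – HEPES pH 7.5 salt buffer with EDTA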
ERa SRC1 inh = ERα–SRC-1 coactivator interaction inhibitors, primary screen, biochemical, TR-FRET, ERα LBD, estradiol-bound; TR-FRET ER-alpha LBD / SRC-1 peptide; inhibition, % at 25.6 µM; 86,000 tested, 1.7% active; in the data active means inhibition above about 50%;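 further: 0% = receptor plus peptide control and 100% = peptide only without receptor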
* = called active by the depositor; . = not tested or not shown; [ ] = remark or other dose. In the library only some 3.5% were active in any assay of this set; here they are far more common.

SMILES	ERb SRC1 inh	sEH inh	ERa coact pot	sEH activator	HIV Rev-RRE inh	ERa SRC1 inh
Clc1ccc2oc(-c3ccccc3)nc2c1	57*[fluorescence artefact?]	2	102	-4	10	-1
Cc1cc(OCC(F)(F)C(F)(F)C(F)(F)C(F)F)nc(N)n1	-7	-12	99	11	14	-3
COCCn1c(SCC(=O)Nc2cccc(S(N)(=O)=O)c2)nc2ccccc21	-7	-3	95	-3	8	16
Cn1c(=O)c2c(nc(Br)n2CC(=O)c2cccs2)n(C)c1=O	-7	0	101	0	4	-6
Cc1cc(C)c2cc(C#N)c(N3CCCC3)nc2c1	25	-11	119	12	6	51*[fluorescence artefact?]
CCCCC1(C)OC(=O)C(=Cc2ccc(N(CC)CC)cc2)C(=O)O1 (configuration not stated)	.	-5	.	4	87*[fluorescence artefact?]	.
NC(=O)c1ccsc1NC(=O)COC(=O)Cc1ccsc1	60*	-7	71	7	2	55*[fluorescence artefact?]
CCOC(=O)C(C(=O)OCC)c1cc(Br)c2noc3c2c1C(=O)c1ccccc1-3	.	5	.	-4	58*	.
N#CC1=C(SCC(=O)NC2CC2)NC(=O)C(C#N)C12CCCCC2 (configuration not stated)	-13	4	129	-6	-4	-7
Cc1ccc2nc(/C(C#N)=C\c3cc(C)n(-c4cccc([N+](=O)[O-])c4)c3C)[nH]c2c1	0	5	118	-5	12	-6
CCCC(=O)NCCc1cc2ccc(OC)cc2[nH]c1=O	3	12	118	-9	3	1
O=C(COc1c(F)c(F)c(C(F)(F)F)c(F)c1F)Nc1ccc(N2CCOCC2)c(Cl)c1	-5	83*	116	-83	25	1
COc1ccc(C(=O)N2CCCC(c3nc(-c4cccs4)no3)C2)cc1OC (configuration not stated)	-4	-17	127	17	10	2
COc1ccc(OC)c(C2/C(=C(/O)c3ccccc3)C(=O)C(=O)N2Cc2ccco2)c1 (configuration not stated)	5	.	116	.	.	5
COC(=O)c1cc2c(C)nn(-c3ccccc3)c2s1	22	5	246*	-6	8	21
Cc1ccc2nc(/C(C#N)=C\c3ccc([N+](=O)[O-])o3)[nH]c2c1	.	-2	.	2	64*[fluorescence artefact?]	.
COC(=O)/C(C(C)=O)=C(\C=C\N(C)C)N(C)C	3	-11	103	6	2	3
O=C(CSc1nc(-c2ccco2)cc(C(F)(F)F)n1)NC1CCCCCCC1	-13	54	143	-52	5	-9
CCn1c(COc2ccccc2)nnc1SCC(=O)C(C)(C)C	-4	-16	115	13	-2	2
CSc1cccc(NC(=O)CN(c2ccccc2)S(=O)(=O)N(C)C)c1	37	6	61	-3	3	50*
Cc1ccc(-c2nc3ncccc3o2)cc1NC(=O)COc1ccccc1	7	-9	105	4	13	13
CCc1nc(SCC(=O)N2CCc3cc(OC)c(OC)cc3C2)c(C#N)cc1C	.	-2	.	4	8	.
O=C(NCCO)c1ccc2nc(-c3ccco3)c(-c3ccco3)nc2c1	87*[fluorescence artefact?]	-1	16	3	4	64*
Cc1ccc(Cl)c(Nc2ccccc2C(=O)O)c1Cl	-1	.	96	.	.	-2
Cn1nc(C(=O)Nc2c(-c3ccccc3)nc3sccn23)c2ccccc2c1=O	16	10	85	-12	-4	62*[fluorescence artefact?]
SMILES	ERb SRC1 inh	sEH inh	ERa coact pot	sEH activator	HIV Rev-RRE inh	ERa SRC1 inh
CCN1CC=C2C(C#N)=C(N)C(C#N)(C#N)C(c3cc(Cl)ccc3Cl)C2C1 (configuration not stated)	15	-6	69	4	66*	16
CCc1ccc(CNc2ccc(N3CCN(C(C)=O)CC3)cc2)cc1	19	-24	89	27	2	4
O=S1(=O)N=C(N2CCOCC2)c2ccccc21	-15	-5	108	4	1	0
O=C(Nc1nc(-c2ccc(S(=O)(=O)N3CCCCCC3)cc2)cs1)c1cccs1	-4	2	570*[fluorescence artefact?]	2	3	-33
COC(C(=O)Nc1ccc(S(=O)(=O)N2CCCCC2)cc1)c1ccccc1 (configuration not stated)	-1	15	112	-17	9	4
O=C(Nc1nc(-c2ccc(S(=O)(=O)N3CCCC3)cc2)cs1)c1cccs1	-11	8	324*[fluorescence artefact?]	-5	1	-31
CCOc1ccc(-c2nnn(CC(=O)c3ccc4c(c3)OCCO4)n2)cc1	-21	8	213*	-7	9	-11
COc1ccc(CCn2c(SCC(=O)Nc3cc(C)on3)nc3ccsc3c2=O)cc1OC	1	.	314*	.	-1	-3
CCO/C(C)=C1\C(=O)N(CC)c2ccccc21	-2	-8	120	8	2	-3
O=C(Nc1ccc2snnc2c1)N1CCN(c2ccccc2)CC1	-42	27	627*[fluorescence artefact?]	-25	-1	-21
COC(=O)COc1ccc(S(=O)(=O)Nc2ccc3c(c2)OCO3)cc1	22	-10	57	13	5	67*
COc1cc([N+](=O)[O-])ccc1N/C=C/C(=O)c1cccs1	1	-12	116	14	77*	4
O=C(Nc1ccccc1N1CCOCC1)c1cc(-c2ccco2)nc2ccccc12	79*	2	40	0	2	87*[fluorescence artefact?]
COc1cccc(-c2[nH]nc3c2C(c2ccoc2)C(C#N)=C(N)O3)c1 (configuration not stated)	58*	2	65	0	3	50
Cc1cc(C)c(S(=O)(=O)NCc2ccc3c(c2)cc(C)n3C)c(C)c1	12	-11	257*[fluorescence artefact?]	10	-3	10
CCOC(=O)c1[nH]c(CSc2nnc(-c3ccc(OC)cc3)o2)c(C(=O)OCC)c1C	9	-1	127	0	2	10
CCc1ccc(NC(=O)C2CC=CCC2C(=O)O)cc1 (configuration not stated)	4	.	101	.	7	-10
Cc1cc(C)n2nc(SCn3nnc4ccccc4c3=O)nc2n1	23	.	117	.	6	19
CCOC(=O)N1CCN(C(=O)c2ccc3c(=O)n(CCc4ccccc4)c(=S)[nH]c3c2)CC1	-9	6	141	-8	-1	-2
Cn1c(C(O)c2ccccc2F)nc(Cl)c1Cl (configuration not stated)	-6	3	107	-5	3	4
CCN(CC)CCNc1nc(-c2ccccc2)c2c(c1C#N)CC(C)(C)OC2	-2	8	100	-5	3	-3
CC(C)(C)NS(=O)(=O)c1ccc(CCC(=O)NCc2ccco2)cc1	4	8	92	-6	0	2
Cc1cc2cc(CNS(=O)(=O)c3ccc4ccccc4c3)ccc2n1C	-2	19	651*[fluorescence artefact?]	-17	5	27
